Data as given in publication PMC4475676 (Biochemistry, 2015).
Values belong to the substance of their own block, whether it stands above or below them.

Tests used:
peptide substrate [1] = assay: NMR titration binding affinity
Outline: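 500 μM 15N-labeled wild-type or mutant protein titrated with 0, 0.1, 0.2, 0.5, 1 and 2 mM peptide. 15N HSQC recorded at 900 MHz. Shift changes of perturbed peaks were fit individually to a quadratic single-site binding equation. Peaks fitting with r² > 0.99 (fast exchange) were then fit globally for one KD per protein. Protein and peptide were in 50 mM Na2HPO4, 1 mM DTT, 1 mM EDTA, pH 6.5.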

peptide substrate [2] = assay: ZZ-exchange NMR catalytic efficiency; format: biochemical
Outline: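 ZZ-exchange NMR used 1 mM 15N-labeled peptide with unlabeled enzyme, 20 μM at 0–20 °C or 1 μM at 30–45 °C. kex_eff came from time-dependent cross-peak build-up, with fit errors from a single experiment. Catalytic-Arg mutants used 100 μM protein at 30 °C with a 0.768 s mixing time. For these, the cis-peak to cross-peak intensity ratio stood in for turnover.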

[3] = denatures entirely; cited from earlier work
GeoCyp = details: cited from earlier work
CypA = details: cited from earlier work

effect of swap mutation on peptide binding (peptide substrate [1]; relative to wild type, NMR titration): strengthened
Substance: CypA^A103R: CypA swap mutant, Ala 103 to Arg
effect of swap mutation on catalytic efficiency (peptide substrate [2]; relative to wild type, ZZ-exchange, 20 μM protein): less

Substance: CypA^R55A: CypA with mutation of the catalytic arginine Arg 55 to alanine
catalysis after mutation of catalytic arginine (peptide substrate [2]; 100 μM protein, 1 mM peptide, 30 °C): nearly, but not entirely, ablates catalysis

temperature dependence of binding affinity for the peptide (peptide substrate [1]): highly temperature-dependent
Substance: CypA^WT: prototypical human cyclophilin A, mesophilic peptidyl-prolyl isomerase
Tm / denaturation temperature [3]: 51 °C | turnover at 45 °C compared between CypA and GeoCyp (peptide substrate [2]; 45 °C, 1 μM protein, 1 mM peptide): comparable rate

Substance: GSFGPDLRAGD [peptide substrate]
isomerization of G-P peptide bond by GeoCyp (GeoCyp): readily isomerized | isomerization of G-P peptide bond by CypA (CypA): readily isomerized
